Compounds with a hit are over-represented: about 4.7% of the library has one in this group of screens.
GRIN3A LBD mod = NR3A (human) ligand-binding domain modulation. NR3A LBD differential scanning fluorimetry, Tm shift; 0% = protein alone, 100% = glycine-bound protein. Tm shift relative to glycine control, % at 25 µM. hit rate 2.5% among 340,000. AID 1259313;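 active = melting temperature shift of at least 10% of the positive control shift, at one fixed dose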
SKN-1 inh = C. elegans SKN-1 inhibition; C. elegans VP596 Pgst-4::GFP/RFP ratio, acrylamide-induced, 24 h; inhibition, % at 21.8 µM; hit rate 0.49% among 360,000;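 active = interference check ratio from 0.5 to 1.5 plus GFP to RFP signal ratio inhibition reaching or exceeding a fixed threshold, cut at about 30% in these data, passing the limit was not always enough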
ADAM17 inh = inhibits human ADAM17; P78536; recombinant ADAM17, EDANS/DABCYL FRET peptide cleavage; inhibition, % at 6.95 µM; hit rate 0.83% among 370,000; AID 720648;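 active = inhibition above the mean of compounds lying between control limits plus 3 SD, set per campaign, cut at about 8.5% in these data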
MPTP inh = inhibitors of mitochondrial permeability transition pore; hit rate 1.4% among 360,000; isolated mouse mitochondria, Ca2+ swelling absorbance, 30 min; inhibition, % at 10 µM; AID 602449;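 active = inhibition of 50% or more, scaled per plate between neutral and stimulator controls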
ADAM10 inh = inhibits human ADAM10. O14672. recombinant ADAM10, EDANS/DABCYL FRET peptide cleavage, 3 h. inhibition, % at 7 µM. hit rate 0.62% among 370,000. AID 720582;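 active = inhibition above a per-campaign cutoff equal to the mean of compounds falling between control-based bounds plus 3 SD, cut at about 20% in these data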
Target sequence (O14672 214-748 limits assumed): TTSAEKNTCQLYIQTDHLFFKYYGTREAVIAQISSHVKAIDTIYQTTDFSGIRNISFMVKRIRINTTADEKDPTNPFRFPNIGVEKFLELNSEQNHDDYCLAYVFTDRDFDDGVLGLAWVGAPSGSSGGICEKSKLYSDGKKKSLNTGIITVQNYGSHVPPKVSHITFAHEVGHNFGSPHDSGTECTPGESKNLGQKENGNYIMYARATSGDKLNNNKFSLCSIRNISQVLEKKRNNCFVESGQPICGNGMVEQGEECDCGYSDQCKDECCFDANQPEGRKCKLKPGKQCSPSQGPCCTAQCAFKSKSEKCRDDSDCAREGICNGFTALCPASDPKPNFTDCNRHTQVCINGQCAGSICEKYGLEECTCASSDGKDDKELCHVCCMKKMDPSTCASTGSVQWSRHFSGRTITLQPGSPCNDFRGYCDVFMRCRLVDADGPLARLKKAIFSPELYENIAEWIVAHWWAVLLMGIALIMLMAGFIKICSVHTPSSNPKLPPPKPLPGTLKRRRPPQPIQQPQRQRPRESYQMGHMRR
MT1-MMP act inh = MT1-MMP (human) activation inhibition; HT1080 RFP-PRO-GFP cells, GFP/RFP ratio fluorescence, overnight; percent of plate control window, DMSO zero; GFP/RFP ratio change, % at 20 µM; hit rate 0.061% among 360,000; AID 651647;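 active = GFP/RFP ratio change of at least 30% with cell ATP level not reduced by more than half and red fluorescence within 50% of control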
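Read-out: GFP/RFP fluorescence ratio; Test system: RFP-PRO-GFP reporter HT1080 cells; Compound dosing: single-point 20 µM compound, 1% DMSO; Times: overnight compound exposure at 37 °C.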
ADAM10 confirm = human ADAM10 inhibition, confirmation; inhibition, % at 6.95 µM; shares compounds with ADAM10 inh; hit rate 1% among 2,100; ADAM10 QFRET peptide cleavage, EDANS fluorescence;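 active = inhibition above about 20% chosen separately for each screening run, limit read from the data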
ADAM17 ctr = counter-screen for ADAM10 exosite inhibitors: inhibitors of human ADAM17; shares compounds with ADAM10 inh; ADAM17 QFRET peptide cleavage, EDANS fluorescence; inhibition, % at 6.95 µM; hit rate 0.5% among 2,100;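 active = mean triplicate inhibition above the solvent-only control wells' mean plus 3 SD, cut at about 12% in these data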
Hits are given with their value; – = inactive; · = no result given.

SMILES | GRIN3A LBD mod | SKN-1 inh | ADAM17 inh | MPTP inh | ADAM10 inh | MT1-MMP act inh | ADAM10 confirm | ADAM17 ctr
COc1ccc(-c2[nH]c(-c3ccc(C)cc3)nc2SCC(=O)Nc2nccs2)cc1 | – | – | – | – | 20.0 | – | – | –
CCC(C)[C@H]1CNCCN1CCCc1cc(OC)c(OC)c(OC)c1 (some centres not stated) | – | – | – | – | – | – | · | ·
O=C1OCCN1C(=O)[C@H]1[C@H](c2ccc([N+](=O)[O-])cc2)C(c2ccccc2)=NN1c1ccccc1 | – | – | – | – | 24 | – | – | –
C=CCN(c1ccc(C(=O)NCCSc2ccccc2)cc1)S(C)(=O)=O | – | – | – | – | – | – | · | ·
O=C(Nc1ccc(C(O)(C(F)(F)F)C(F)(F)F)cc1)c1ccc(Cl)cc1 | · | · | – | · | 23 | · | – | –
CCOC(=O)Cc1nnc2c(Nc3ccc(C)cc3)nc3nonc3n12 | – | – | – | – | – | – | · | ·
Cc1ccc(-c2nnc(CSc3nnc(COc4cccc5ccccc45)n3-c3ccccc3)o2)cc1 | – | – | – | – | – | – | · | ·
CC(C)c1ccc(C(=O)NCCCNC(=O)c2cnccn2)cc1 | – | – | – | – | 51 | – | – | –
CCC(=O)Nc1c(-c2ccccc2Cl)c(=O)c2ccccc2n1CC | – | – | – | – | – | – | · | ·
C=CCC[C@H](Cc1ccc(F)cc1)C(=O)OC[C@@H](Cc1c[nH]c2ccccc12)NC(=O)[C@H](CC=C)CC(=O)NCCO | – | – | – | – | 20.7 | – | – | –
CCOc1cc(CNn2cn[nH]c2=S)cc(Cl)c1OCc1ccccc1F | – | – | 12.3 | – | 24.5 | – | – | –
COc1cccc(COC(=O)C2CCN(S(=O)(=O)c3ccc(C)cc3C)CC2)c1OC | – | – | – | – | 24 | – | – | –
COC(=O)c1c(NS(=O)(=O)c2ccccc2)csc1C | – | – | – | – | – | – | · | ·
CC(C)c1nc2cc(C(=O)N(C)C3CCOCC3)ccc2o1 | – | – | – | – | – | – | · | ·
CCOc1ccc(Br)cc1S(=O)(=O)Nc1ccc(C(=O)OCC(=O)N(C)c2ccccc2)cc1 | – | – | – | – | – | – | · | ·
CCOc1ccccc1NC(=S)N1C2CCC1CC(NC(=O)NC13CC4CC(CC(C4)C1)C3)C2 (configuration not stated) | – | – | – | – | 33 | – | – | –
Cc1cccc([C@@H]2[C@@H]3C(=O)N(Cc4ccccc4)C(=O)[C@@H]3[C@]3(Cc4ccccc4)C(=O)N(c4ccc(C(F)(F)F)cc4)C(=O)N23)c1 | – | – | – | – | 20.5 | – | – | –
C=CCN1CCc2cc(O)c(O)cc2C(c2ccccc2)C1 (configuration not stated) | – | – | – | – | 20.9 | – | – | –
CCOc1ccc(C2/C(=C(\O)c3c(C)[nH]c(C(=O)OC)c3C)C(=O)C(=O)N2CCN(C)C)cc1 (configuration not stated) | – | – | · | – | · | – | · | ·
COc1cccc(NC(=O)[C@@H](NC(=O)N2CCn3c2nc2ccccc23)C(C)C)c1 | – | – | – | – | 20.6 | – | – | –
CC(C)C(=O)N(c1ccc2oc(=O)sc2c1)S(=O)(=O)c1cccs1 | – | – | – | – | 22 | – | – | –
Oc1ccccc1C(Nc1nccs1)c1ccc2cccnc2c1O (configuration not stated) | – | – | – | – | 19.8 | – | – | –
C=CCC[C@@H](Cc1ccc(F)cc1)C(=O)OC[C@H]1CCCN1C(=O)[C@@H](CC=C)CC(=O)N[C@H](CO)Cc1ccccc1 | – | – | – | – | 20.8 | – | – | –
N#Cc1ccc(OCC(=O)N/N=C/C2CC=CCC2)cc1 (configuration not stated) | – | – | – | – | – | – | · | ·
O=C(Nc1cccc([N+](=O)[O-])c1)N(c1ccccc1)c1ccccc1 | – | – | – | – | – | – | · | ·
COc1ccc(-c2cn(-c3ccc(C)cc3C)c(=S)[nH]2)cc1OC | – | – | – | – | 20.3 | – | – | –
COc1cccc2cc(CC(=O)c3ccc(C)c(C)c3)c(=O)oc12 | – | – | – | – | – | – | · | ·

Compound activity deposited in PubChem BioAssay by several laboratories.
